Data set [1] can be described thus: Plasma pharmacokinetics of gemcitabine. The class given is in vivo, human. As to conditions: for Tmax / AUC / Cmax: human, plasma, intravenous; for Cmax: Gemcitabine Cmax; for effect of multiple doses of lonafarnib on the pharmacokinetics of gemcitabine: Day 15 versus Day 1.
Data set [2] can be described thus: Multiple-dose plasma pharmacokinetics of lonafarnib. The class given is in vivo, human. To be noted: for AUC / Cmax / Tmax / half-life: human, plasma, oral; for AUC: Lonafarnib AUC (τ), 12 hour dosing interval; for Cmax: Lonafarnib Cmax; for Tmax: Lonafarnib Tmax (median); for half-life: Lonafarnib T½. The essentials:
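Patients with advanced cancer took oral drug twice daily with food continuously, plus 30 min IV gemcitabine on days 1, 8, 15 of 28-day cycles. The evening dose was withheld on […]. Plasma was sampled on day 15 of cycles 1 and 2, pre-dose and to 24 h. LC-MS/MS had LLOQ 5.00 ng/mL.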

A further data set has as its target farnesyl transferase (Homo sapiens, UniProt P49354+P49356). The data set is described as follows: Prelamin A accumulation in buccal mucosal cells. The format is in vivo. As to conditions: buccal mucosal swabs, cycle 1 day 15 versus day 1; 10 of 17 samples.
Setting [3] is: lonafarnib 100 mg BID+gemcitabine 750 mg/m2, cycle 1 day 15, n=4.
Setting [4] is: lonafarnib 100 mg BID+gemcitabine 750 mg/m2, cycle 2 day 15, n=3.
[5] abbreviates: lonafarnib 100 mg BID+gemcitabine 1000 mg/m2, cycle 1 day 15, n=3.
[6] abbreviates: lonafarnib 200 mg BID+gemcitabine 600 mg/m2, cycle 2 day 15, n=4.

Usually Tmax stands for the time at which the peak concentration occurs. Usually AUC stands for concentration integrated over time. A lower AUC goes with low exposure. What is called Cmax is the peak of the concentration-time curve. For `Nc1ccn([C@@H]2O[C@H](CO)[C@@H](O)C2(F)F)c(=O)n1` [Gemcitabine], the Tmax was 0.38 h in data set [1] (600 mg/m2, Gemcitabine Tmax (median), lonafarnib 200 mg BID+gemcitabine 600 mg/m2, cycle 1 Day 1 (gemcitabine alone), n=6); 0.5 h in data set [1] (750 mg/m2, Gemcitabine Tmax (median), lonafarnib 100 mg BID+gemcitabine 750 mg/m2, cycle 1 Day 1 (gemcitabine alone), n=4); 0.25 h in data set [1] (750 mg/m2, Gemcitabine Tmax (median), lonafarnib 150 mg BID+gemcitabine 750 mg/m2, cycle 1 Day 1 (gemcitabine alone), n=2); 0.38 h in data set [1] (1000 mg/m2, Gemcitabine Tmax (median), lonafarnib 100 mg BID+gemcitabine 1000 mg/m2, cycle 1 Day 1 (gemcitabine alone), n=2); 0.5 h in data set [1] (Gemcitabine Tmax (median), lonafarnib 100 mg BID+gemcitabine 750 mg/m2, cycle 1 Day 15 (with lonafarnib), n=4); 0.25 h in data set [1] (Gemcitabine Tmax (median), lonafarnib 100 mg BID+gemcitabine 1000 mg/m2, cycle 1 Day 15 (with lonafarnib), n=3). In data set [1] (Gemcitabine Tmax (median), lonafarnib 200 mg BID+gemcitabine 600 mg/m2, cycle 1 Day 15 (with lonafarnib), n=7), the Tmax worked out at 0.25 h. Moreover, the AUC amounted to 5380 ng·h/mL in data set [1] (750 mg/m2, Gemcitabine AUC (τ), lonafarnib 100 mg BID+gemcitabine 750 mg/m2, cycle 1 Day 1 (gemcitabine alone), n=4); 7890 ng·h/mL in data set [1] (Gemcitabine AUC (τ), lonafarnib 100 mg BID+gemcitabine 750 mg/m2, cycle 1 Day 15 (with lonafarnib), n=4); 5060 ng·h/mL in data set [1] (Gemcitabine AUC (τ), lonafarnib 100 mg BID+gemcitabine 1000 mg/m2, cycle 1 Day 15 (with lonafarnib), n=3); 4970 ng·h/mL in data set [1] (Gemcitabine AUC (τ), lonafarnib 200 mg BID+gemcitabine 600 mg/m2, cycle 1 Day 15 (with lonafarnib), n=7). Further, the Cmax in data set [1] (lonafarnib 100 mg BID+gemcitabine 750 mg/m2, cycle 1 Day 15 (with lonafarnib), n=4) turned out to be 15000 ng/mL; in data set [1] (lonafarnib 100 mg BID+gemcitabine 1000 mg/m2, cycle 1 Day 15 (with lonafarnib), n=3), 9800 ng/mL; in data set [1] (lonafarnib 200 mg BID+gemcitabine 600 mg/m2, cycle 1 Day 15 (with lonafarnib), n=7), 11200 ng/mL.
The half-life is how long it takes for the measured level to halve. Read a high half-life as slow loss. For the molecule `NC(=O)N1CCC(CC(=O)N2CCC([C@H]3c4ncc(Br)cc4CCc4cc(Cl)cc(Br)c43)CC2)CC1` [Lonafarnib], in data set [2] (setting [3]), the AUC came out at 6000 ng·h/mL, the Cmax was 717 ng/mL, the Tmax was 5 h and the half-life is 5.21 h. In data set [2] (setting [4]), the AUC came to 6030 ng·h/mL, the concentration peaked (Cmax) at 757 ng/mL, the Tmax is 4 h and the half-life was 3.5 h. Moreover, in data set [2] (setting [5]), the AUC was 8200 ng·h/mL, the Cmax is 1010 ng/mL, the Tmax was 4 h and the half-life is 3.8 h. In data set [2] (setting [6]), the AUC is 14500 ng·h/mL, the Cmax was 1880 ng/mL, the Tmax is 5 h and the half-life is 4.78 h. For the same molecule, in data set [2] (log-transformed data), the “90% confidence interval for the AUC(τ) point estimate, Cycle 2 Day 15 to Cycle 1 Day 15” value is 76.2–145% and the “AUC(τ) point estimate, Cycle 2 Day 15 compared to Cycle 1 Day 15” value is 105%. Besides, the “mean total body clearance (CL/F), range over dose levels” value in data set [2] (twice daily multiple doses with weekly gemcitabine) was 163 to 594 mL/min. Further, in data set [1], the “effect of multiple doses of lonafarnib on the pharmacokinetics of gemcitabine” value was “no apparent effect”. Besides, the “effect of multiple doses of lonafarnib on the pharmacokinetics of gemcitabine” value in data set [1] (listed as lonafarnib) is listed as “no important effect”. Moreover, the “samples showing prelamin A accumulation after treatment” value on farnesyl transferase turned out to be 59%.
